Compound activity: PubChem BioAssay, several laboratories
EBV gp42 inh = Epstein-Barr virus gp42 inhibitors, primary screen, biochemical, uHTS, fluorescence polarization; Glycoprotein 42 (Epstein-Barr virus (strain AG876)), Q1HVG2; Fluorescence polarization binding assay, mP read-out; inhibition, % (tested at 21.74 µM); 220,000 tested, 0.42% active; in the data active = inhibition above about 50%
Bcl-xL primary = inhibitors of human Bcl-xL, primary screen, biochemical, fluorescence polarization, HTS. Bcl-2-like protein 1 (Homo sapiens), Q07817. GST-Bcl-xL / FITC-Bim BH3 peptide fluorescence polarization. inhibition, % at 10.9 µM. 320,000 tested, 0.7% active;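 active = inhibition above the mean of all tested compounds plus 3 SD, cutoff set per campaign, cut at about 30% in these data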;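 note: 0% = DMSO wells and 100% = unlabeled Bim-BH3 peptide competitor; inhibitors lower millipolarization by displacing the labeled peptide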
Target sequence (Q07817 whole entry, looked up): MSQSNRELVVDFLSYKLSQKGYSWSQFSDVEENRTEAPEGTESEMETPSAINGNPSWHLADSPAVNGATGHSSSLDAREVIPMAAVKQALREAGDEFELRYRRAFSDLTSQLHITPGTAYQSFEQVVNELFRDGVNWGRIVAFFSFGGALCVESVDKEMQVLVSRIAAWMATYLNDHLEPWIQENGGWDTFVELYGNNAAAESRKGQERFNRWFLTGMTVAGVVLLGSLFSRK
VIM-2 inhibitor = VIM-2 metallo-beta-lactamase inhibitors, primary screen, biochemical, epi-absorbance readout, Pseudomonas aeruginosa enzyme | purified VIM-2, nitrocefin hydrolysis, epi-absorbance fluorescence | inhibition, % at 5.6 µM | 290,000 tested, 0.89% active | AID 1527, 2009;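 active = inhibition above the mean of all tested compounds plus 3 SD, cutoff set per screening run, cut at about 7.5% in these data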;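 note: red hydrolysis product quenches plate fluorescence so inhibitors raise well fluorescence; 0% = enzyme with DMSO and 100% = DMSO without enzyme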
IMP-1 inhibitor = IMP-1 metallo-beta-lactamase inhibitors, primary screen, biochemical, epi-absorbance readout, Pseudomonas aeruginosa enzyme; AID 1556, 2009; inhibition, % at 5.6 µM; metallo-beta-lactamase IMP-1 (Pseudomonas aeruginosa); 290,000 tested, 0.45% active; purified IMP-1, nitrocefin hydrolysis, epi-absorbance fluorescence;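 active = inhibition above the mean plus 3 SD of all compounds in the same screening run, cut at about 4.5% in these data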;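 note: 0% = IMP-1 with DMSO and 100% = DMSO wells lacking enzyme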
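System: purified IMP-1; amount: IMP-1 0.2 nM before substrate addition; compound: single dose, 5.6 µM; times: 25 °C, 15 min preincubation, 25 min reaction; signal: Epi-absorbance via hydrolysed-nitrocefin quenching of white-plate fluorescence, 480/530 nm, EDTA stop; benchmarks: DMSO with and without IMP-1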
MEX-5 binding = MEX-5 zinc finger RNA-binding disruptors – biochemical, C. elegans, fluorescence polarization, MLPCN library, primary screen; Zinc finger protein mex-5 (Caenorhabditis elegans), Q9XUB2; MEX-5/FITC-TCR2 RNA binding; stronger effect = lower value; activity score (negative = inhibition of binding), % at 10 µM; 300,000 tested, 0.38% active;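 active = inhibition past about -25% in most replicates, and total fluorescence under double the plate's negative control median, limit read from the data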;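 note: 0% = DMSO and -100% = 5 µM competing unlabeled TCR2 RNA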
Target sequence (Q9XUB2 whole entry, looked up): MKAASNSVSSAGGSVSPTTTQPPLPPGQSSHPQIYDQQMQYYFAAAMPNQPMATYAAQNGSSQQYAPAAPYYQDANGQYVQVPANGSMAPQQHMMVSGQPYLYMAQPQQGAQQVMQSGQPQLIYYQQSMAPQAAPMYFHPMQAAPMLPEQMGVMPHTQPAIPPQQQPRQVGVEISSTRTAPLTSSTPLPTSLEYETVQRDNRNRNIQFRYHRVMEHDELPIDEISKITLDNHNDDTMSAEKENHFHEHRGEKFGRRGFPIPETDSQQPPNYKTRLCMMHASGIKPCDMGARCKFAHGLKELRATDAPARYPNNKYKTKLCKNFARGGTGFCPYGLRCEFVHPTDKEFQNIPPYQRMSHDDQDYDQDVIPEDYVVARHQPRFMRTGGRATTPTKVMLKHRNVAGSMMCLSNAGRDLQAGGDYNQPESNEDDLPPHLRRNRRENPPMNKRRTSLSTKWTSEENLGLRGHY
GLD-1 RNA inh = GLD-1/TGE RNA complex disruptors, primary screen, biochemical, fluorescence polarization; inhibition, % at 5.96 µM; Female germline-specific tumor suppressor gld-1 (Caenorhabditis elegans), Q17339; purified GLD-1 + fluorescein TGE RNA; 320,000 tested, 0.44% active; AID 2280, 2010;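 active = percent inhibition above a per-plate cutoff, the plate mean of test compounds plus 3 SD, cut at about 30% in these data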;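 note: 0% = DMSO wells with GLD-1 and probe and 100% = wells lacking GLD-1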
* hit, by the source's call. Most compounds without a hit are left out; they make up all but 2.2% or so of the library.

Screening CCC(C)[C@H](NC(=O)C1CC(=O)N(c2ccc3c(c2)OCO3)C1)C(=O)NC1CCCCC1 (stereo partly drawn) returned Bcl-xL primary 54*, VIM-2 inhibitor -2, IMP-1 inhibitor -2, MEX-5 binding -21 and GLD-1 RNA inh 38*.
Screening CCCOc1ccc(-c2c(C(=O)N/N=C(\C)c3ccco3)nnn2-c2nonc2N)cc1 returned Bcl-xL primary 69*, VIM-2 inhibitor -3, IMP-1 inhibitor -3, MEX-5 binding 0 and GLD-1 RNA inh -10.
CCOc1cc2c(cc1/C=C(/C#N)c1ccc(C(=O)O)cc1)OCO2 was read as EBV gp42 inh -14, Bcl-xL primary 6, VIM-2 inhibitor -1, IMP-1 inhibitor -3, MEX-5 binding -32* and GLD-1 RNA inh -4.
Screening COc1ccc(Sc2nc(-c3ccccn3)ncc2OC)cc1 returned EBV gp42 inh -1, Bcl-xL primary 0, VIM-2 inhibitor 7.9*, IMP-1 inhibitor -6, MEX-5 binding 7 and GLD-1 RNA inh -2.
CC(=O)c1cccc(Nc2cc(C)nc3ccc(C)cc23)c1 was read as EBV gp42 inh -6, Bcl-xL primary 3, VIM-2 inhibitor 9.8*, IMP-1 inhibitor -5, MEX-5 binding 1 and GLD-1 RNA inh -1.
For CCN(CC)C(=O)c1sc2nc(-c3cccs3)cc(-c3ccc(Cl)cc3)c2c1N the results were EBV gp42 inh 86*, Bcl-xL primary -1, VIM-2 inhibitor 1, IMP-1 inhibitor -2, MEX-5 binding 1 and GLD-1 RNA inh -16.
For CC(C)CCN1C(=O)c2cccc3c(N)ccc(c23)C1=O the results were Bcl-xL primary 173* and GLD-1 RNA inh 185*.
Screening O=C(O)c1cc(Cl)ccc1-c1ccc(/C=C/c2cc(C(F)(F)F)[nH]c(=O)n2)o1 returned EBV gp42 inh -90, Bcl-xL primary 21, VIM-2 inhibitor 2, IMP-1 inhibitor 3, MEX-5 binding inconclusive and GLD-1 RNA inh 24.
Screening O=C(C/C=N\OCc1c(Cl)cccc1Cl)Oc1ccc(Cl)cc1Cl returned EBV gp42 inh -10, Bcl-xL primary 4, VIM-2 inhibitor -2, IMP-1 inhibitor 12*, MEX-5 binding 2 and GLD-1 RNA inh 3.
COc1ccc(NC(=O)c2cccc(-c3ccc(O)cc3)c2)cn1 was read as Bcl-xL primary 144*, VIM-2 inhibitor 0, IMP-1 inhibitor 1, MEX-5 binding -19 and GLD-1 RNA inh 135*.
For COC(=O)c1ccc(NC(=S)Nc2ccc3ccccc3c2)cc1 the results were EBV gp42 inh -6, Bcl-xL primary -3, VIM-2 inhibitor 2, IMP-1 inhibitor 5.2*, MEX-5 binding 1 and GLD-1 RNA inh 6.
CCOCCCNC(=O)CCn1nc(-c2ccc(Cl)cc2)ccc1=O was read as Bcl-xL primary -1, VIM-2 inhibitor 0, IMP-1 inhibitor 0, MEX-5 binding 0 and GLD-1 RNA inh -7.
`O=C(CCN1C(=O)C2C3CCC(C3)C2C1=O)Nc1cccc(Cl)c1` (stereo not drawn) gave Bcl-xL primary -2, VIM-2 inhibitor 3, IMP-1 inhibitor 5.9*, MEX-5 binding 1 and GLD-1 RNA inh -3.
`CC1CCCCC1NC(=O)CN1C(=O)c2cccc(N)c2C1=O` (stereo not drawn) gave EBV gp42 inh 79*, VIM-2 inhibitor -1, IMP-1 inhibitor 1 and MEX-5 binding -8.
For CCOC(=O)C(=O)/C(=C\N(C)C)c1onc(-c2ccccc2)c1C(=O)OC the results were EBV gp42 inh 132*, Bcl-xL primary -8, VIM-2 inhibitor 0, IMP-1 inhibitor -2, MEX-5 binding 1 and GLD-1 RNA inh -10.
`O=C(Nc1cccc(-c2ccc3nncn3n2)c1)C(F)(F)F` gave Bcl-xL primary 6, VIM-2 inhibitor 8.0*, IMP-1 inhibitor -4, MEX-5 binding -1 and GLD-1 RNA inh 10.
Screening Cc1nn(-c2ccccc2)c(N2CCCC2)c1/C=C1\N=C(c2ccccc2)OC1=O returned EBV gp42 inh 117*, Bcl-xL primary -3, VIM-2 inhibitor -3, IMP-1 inhibitor -5, MEX-5 binding 2 and GLD-1 RNA inh -4.
Screening O=C(NCCCO)Nc1ccc2nc(-c3ccco3)c(-c3ccco3)nc2c1 returned EBV gp42 inh 67*, Bcl-xL primary 120*, VIM-2 inhibitor -2, IMP-1 inhibitor -2 and GLD-1 RNA inh 54*.
CCO/C=C1\SC(=S)N(c2ccc(Cl)cc2)C1=O was read as EBV gp42 inh -4, Bcl-xL primary 14, VIM-2 inhibitor 1, IMP-1 inhibitor 0, MEX-5 binding 3 and GLD-1 RNA inh 15.
Screening Cc1cnc(C(=O)Oc2ccc(-c3ccccc3)cc2)cn1 returned Bcl-xL primary 7, VIM-2 inhibitor -2, IMP-1 inhibitor -4, MEX-5 binding 1 and GLD-1 RNA inh 5.
`Oc1ccc(N=C/C=C/c2cccc(Br)c2)cc1-c1nc2ccccc2s1` gave EBV gp42 inh -12, Bcl-xL primary 36*, VIM-2 inhibitor -1, IMP-1 inhibitor -1, MEX-5 binding 2 and GLD-1 RNA inh 22.
Screening CN[C@@H]1CC[C@H](c2ccc(Cl)c(Cl)c2)c2ccccc21 returned VIM-2 inhibitor -2, IMP-1 inhibitor -6 and MEX-5 binding 0.
`CCCCn1c(=N)n(CC(=O)c2ccco2)c2ccccc21` gave EBV gp42 inh -2, Bcl-xL primary 3, VIM-2 inhibitor -2, IMP-1 inhibitor -1, MEX-5 binding -4 and GLD-1 RNA inh -4.
Screening O=C(CCNC(=O)c1ccc([N+](=O)[O-])cc1)Nc1ccc(S(=O)(=O)N2CCOCC2)cc1 returned Bcl-xL primary -3, MEX-5 binding -1 and GLD-1 RNA inh 5.
Screening c1ccc(-c2cc(-c3nn4c(-c5ccco5)nnc4s3)c3ccccc3n2)cc1 returned EBV gp42 inh -9, Bcl-xL primary 9, VIM-2 inhibitor 2, IMP-1 inhibitor -2, MEX-5 binding -2 and GLD-1 RNA inh 1.
For C/C(=N\NC(=O)CN1CCN(S(=O)(=O)c2ccc(C)cc2)CC1)c1ccc(O)cc1 the results were EBV gp42 inh -21, Bcl-xL primary -2, VIM-2 inhibitor -3, IMP-1 inhibitor 0, MEX-5 binding 0 and GLD-1 RNA inh 1.
Screening COc1ccc2nc(N3C(=O)CC(C(C)c4ccccc4)C3=O)sc2c1 (stereo not drawn) returned EBV gp42 inh -4, Bcl-xL primary 2, VIM-2 inhibitor 4, IMP-1 inhibitor 7.9* and GLD-1 RNA inh 6.
